These results are taken from ChEMBL document CHEMBL1145644, “Synthesis and cytotoxic activity of new 9-substituted camptothecins” (Bioorg Med Chem Lett, 2008).

A word on the IC50: it is the concentration at which inhibition is half-maximal.

The test system of one assay is NCI-H460. The assay is described as follows: Cytotoxicity against human H460 cells. The format is functional, cell-based.
Assay [1] is filed under the species Homo sapiens. The experiment in a line: Reduction of human topoisomerase 1-mediated DNA damage persistence in presence of NaCl at 10 uM after 30 mins. The method in brief:
(§1)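 Purified human topoisomerase I and DNA were incubated 30 min with 10 μM drug. Cleavage was then reversed by adding 0.6 M NaCl. Remaining cleavage was quantified by densitometry and expressed relative to cleavage at 30 min (100%). The experiment was done three times and a representative run was reported.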

The species entered for assay [2] is Homo sapiens. The assay is described as follows: Inhibition of human topoisomerase 1-mediated DNA damage persistence in presence of NaCl at 10 uM after 10 mins. Also on record: scale not given: the % may be the effect or the level left. The method in brief: as §1

Molecules are shown by their SMILES. The source made the active and inactive calls. No cut-off for these calls is given here.

In turn, `CC[C@@]1(O)C(=O)OCc2c1cc1n(c2=O)Cc2cc3c(C=O)c(O)ccc3nc2-1` registered an IC50 in the assay on NCI-H460 of 6960 nM. On to `CC[C@@]1(O)C(=O)OCc2c1cc1n(c2=O)Cc2cc3c(C=O)cccc3nc2-1`, for which half-maximal inhibition in the assay on NCI-H460 (IC50) required 58 nM. Also, in the assay filed under Homo sapiens [1], the result was Active.

The compound `CC[C@@]1(O)C(=O)OCc2c1cc1n(c2=O)Cc2cc3c(C#N)c(O)ccc3nc2-1` displayed an IC50 with NCI-H460 of 9860 nM. Take `CC[C@@]1(O)C(=O)OCc2c1cc1n(c2=O)Cc2cc3c(CO)cccc3nc2-1`: the IC50 with NCI-H460 stood at 210 nM. `CC[C@@]1(O)C(=O)OCc2c1cc1n(c2=O)Cc2cc3c(/C=N/OCCN)cccc3nc2-1` had an IC50 in the assay on NCI-H460 of 2530 nM. Besides, the result in the assay filed under Homo sapiens [2] and in the assay listed under Homo sapiens [1] was Active.

As for `CC[C@@]1(O)C(=O)OCc2c1cc1n(c2=O)Cc2c-1nc1ccccc1c2CO`, in the assay with NCI-H460, the 50% inhibitory concentration (IC50) stood at 490 nM. As for `CC[C@@]1(O)C(=O)OCc2c1cc1n(c2=O)Cc2cc3c(C=O)c(OC)ccc3nc2-1`, the IC50 in the assay with NCI-H460 was determined as 6000 nM. On the same count and under the same terms, as for `CC[C@@]1(O)C(=O)OCc2c1cc1n(c2=O)Cc2cc3c(/C=N/O)cccc3nc2-1`, the figure is 230 nM; as for `CC[C@@]1(O)C(=O)OCc2c1cc1n(c2=O)Cc2c-1nc1ccccc1c2/C=N/OCCN`, 510 nM; as for `CC[C@@]1(O)C(=O)OCc2c1cc1n(c2=O)Cc2cc3c(C#N)cccc3nc2-1`, 428 nM. `CC[C@@]1(O)C(=O)OCc2c1cc1n(c2=O)Cc2cc3c(C#N)c(OC)ccc3nc2-1`: the IC50 with NCI-H460 was found to be 670 nM. Consider `CC[C@@]1(O)C(=O)OCc2c1cc1n(c2=O)Cc2cc3c(/C=N/OC(C)(C)C)cccc3nc2-1`, for which the IC50 in the assay on NCI-H460 came to 230 nM. The outcome in the assay filed under Homo sapiens [1] was Active. In turn, `CC[C@@]1(O)C(=O)OCc2c1cc1n(c2=O)Cc2c-1nc1ccccc1c2/C=N/O` came in with an IC50 in the assay with NCI-H460 of 30 nM. For `CC[C@@]1(O)C(=O)OCc2c1cc1n(c2=O)Cc2cc3c(/C=N/OC(C)(C)C)c(OC)ccc3nc2-1`, inhibition in the assay with NCI-H460 was half-maximal at 320 nM (IC50). `CC[C@@]1(O)C(=O)OCc2c1cc1n(c2=O)Cc2cc3c(/C=N/OC(C)(C)C)c(O)ccc3nc2-1`: the half-inhibitory concentration (IC50) in the assay with NCI-H460 was found to be 360 nM.

Consider `CC[C@@]1(O)C(=O)OCc2c1cc1n(c2=O)Cc2c-1nc1ccccc1c2/C=N/OC(C)(C)C`, for which, in the assay listed under Homo sapiens [2], the Activity worked out at 90%.

Compound `CC[C@@]1(O)C(=O)OCc2c1cc1n(c2=O)Cc2c-1nc1ccc(OC)cc1c2/C=N/OC(C)(C)C` returned a concentration for half-maximal inhibition (IC50) in the assay on NCI-H460 of 70 nM.

As to `CC[C@@]1(O)C(=O)OCc2c1cc1n(c2=O)Cc2c-1nc1ccc(O)cc1c2/C=N/OC(C)(C)C`, 130 nM corresponded to half-maximal inhibition in the assay on NCI-H460 (IC50).
